# Measurements pooled from the literature.
SMILES,target,test,setting,measurement,value
CCC(C)c1cccc(C(C)CC)c1O (stereo not drawn),"Potassium/sodium hyperpolarization-activated cyclic nucleotide-gated channel 1 (Hcn1, Mus musculus, UniProt O88704)","ion current, two-electrode voltage clamp",oocytes,IC50,~30000 nM
O=C(O)C1=CC(O)CC1 (stereo not drawn),"Calcium/calmodulin-dependent protein kinase type II subunit alpha (Rattus norvegicus, UniProt P11275)","cell-free assay, radioligand",pH 6,Ki,1580 nM
CCCCCCCCCCCCCC1OC(=O)/C1=C\CCCCC(N)=O (stereo not drawn),"Phosphatidylserine lipase ABHD16A (Homo sapiens, UniProt O95870)","cell-free assay, inhibitor",,IC50,200 to 500 nM
CC(C)CCC[C@@H](C)[C@H]1CC[C@H]2[C@@H]3C[C@@H](n4cncc4CCN)[C@@]4(O)C[C@@H](O)CC[C@]4(C)[C@H]3CC[C@]12C,"Bifunctional epoxide hydrolase 2 (EPHX2, Homo sapiens, UniProt P34913)","enzyme activity, inhibitor",,IC50,> 100000 nM
CN1CCC[C@H]1c1cccnc1,"Urea transporter 1 (Slc14a1, Rattus norvegicus, UniProt P97689)","transporter uptake, inhibitor",,IC50,~40000 nM
CCCS(=O)(=O)Nc1ccc(F)c(C(=O)c2c[nH]c3ncc(Br)cc23)c1F,"Dual specificity mitogen-activated protein kinase kinase 4 (MAP2K4, Homo sapiens, UniProt P45985)","enzyme activity, inhibitor, ADP detection",,IC50,1400 nM
O=C(CCCc1ccc(N(CCCl)CCCl)cc1)NCCC1CCN(CCOc2ccc(Oc3c(-c4ccc(O)cc4)sc4cc(O)ccc34)cc2)CC1,"Estrogen receptor beta (ESR2, Homo sapiens, UniProt Q92731)","ligand displacement, radioligand",,IC50,67 nM
CC(C)C[C@H](NC(=O)[C@H](Cc1ccccc1)NC(=O)[C@H](Cc1ccc(O)cc1)NC(=O)CNC(=O)[C@H](CCCCN)NC(=O)[C@H](CO)NC(=O)[C@H](CCC(N)=O)NC(=O)CNC(=O)[C@@H](NC(=O)[C@H](CO)NC(=O)[C@@H]1CCCN1C(=O)[C@H](CO)NC(=O)[C@H](CCC(N)=O)NC(=O)[C@H](Cc1ccc(O)cc1)NC(=O)[C@H](CCC(=O)O)NC(=O)[C@H](C)NC(=O)[C@H](CCCCN)NC(=O)[C@@H](N)Cc1ccccc1)C(C)C)C(=O)N[C@@H](Cc1ccccc1)C(=O)N[C@@H](CCCNC(=N)N)C(=O)N1CCC[C@H]1C(=O)N[C@@H](CCCNC(=N)N)C(=O)N[C@@H](CC(N)=O)C(N)=O,"Neuromedin-U receptor 1 (NMUR1, Homo sapiens, UniProt Q9HB89)","inositol phosphate, agonist, TR-FRET",,EC50,0.45 nM
Nc1ccn([C@@H]2O[C@H](COP(=O)(O)OP(=O)(O)OP(O)(O)=S)[C@@H](O)[C@H]2O)c(=O)n1,"virB (Shigella flexneri, UniProt P0A247)","binding, ITC",,Kd,14300 nM
CC(C)[C@@H]1NC(=O)[C@@H]2CCCN2C(=O)[C@H](Cc2ccccc2)NC(=O)CSC[C@@H](C(=O)N[C@@H](Cc2ccc(O)cc2)C(N)=O)NC(=O)[C@H](Cc2c[nH]c3ccccc23)NC(=O)[C@H](CCCCN)NC(=O)[C@H](Cc2ccccc2)N(C)C(=O)[C@H](Cc2ccccc2)NC1=O,"Stimulator of interferon genes protein (STING1, Homo sapiens, UniProt Q86WV6, H232R)","binding, SPR",,Kd,250 nM
N=C(N)NCCC[C@H](N)C(=O)O,"Nitric oxide synthase, inducible (Nos2, Mus musculus, UniProt P29477)",cell-free assay,,Kd,2600 nM
O=C(Nc1ccc(I)cc1)N1CCC(n2c(=O)[nH]c3c(Br)cccc32)CC1,"N-glycosylase/DNA lyase (OGG1, Homo sapiens, UniProt O15527)","enzyme activity, inhibitor, fluorescence",,IC50,342 nM
